Reference: ChEMBL document CHEMBL2406905, “Improving the antibacterial activity and selectivity of an ultra short peptide by hydrophobic and hydrophilic amino acid stretches” (Bioorg Med Chem Lett, 2013)
Active and inactive are the calls of the source. The calls are words filed in the database; no cut-off is given here.

How the values were obtained:
[1] = (§1) Antibacterial activity against Vibrio cholerae non-O1 non-O139 assessed as growth inhibition after 24 hrs; assay type: functional; details: for MIC90: Vibrio cholerae, non-O139, 24 h
[2] = test system: Salmonella typhi; assay: Antibacterial activity against Salmonella typhi DMST 22842 assessed as growth inhibition after 24 hrs; assay type: functional, Salmonella enterica subsp. enterica serovar Typhi; details: for MIC90: Salmonella enterica, DMST 22842, 24 h
[3] = Therapeutic index, ratio of MHC for human RBC to MIC for Salmonella typhi DMST 22842; details: human red blood cells (RBC), read-out: TI
Method in brief: (§2)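 Index was calculated as MHC/MIC. MHC was the lowest peptide concentration producing 5% hemolysis of human red blood cells. MIC was the concentration giving >90% inhibition of bacterial growth (OD600) after 24 h at 37 °C in nutrient broth, with bacteria starting at OD600 0.001.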

[4] = Therapeutic index, ratio of MHC for human RBC to MIC for Staphylococcus aureus ATCC 25923; details: human red blood cells (RBC), read-out: TI; method in brief: as §2
[5] = test system: Staphylococcus epidermidis; assay: Antibacterial activity against Staphylococcus epidermidis ATCC 12228 assessed as growth inhibition after 24 hrs; assay type: functional; details: for MIC90: Staphylococcus epidermidis, ATCC 12228, 24 h
Method in brief: (§3)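 Log-phase bacteria adjusted to OD600 0.001 in nutrient broth. Peptide dilutions in 20 mM Tris–HCl pH 7.4 were added; buffer alone served as control. Incubation was 37 °C for 24 h. % inhibition was calculated from the OD600 change (24 h minus time zero) relative to the control change. MIC was the concentration giving >90% growth inhibition.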

[6] = test system: Staphylococcus aureus; assay: Antibacterial activity against Staphylococcus aureus ATCC 25923 assessed as growth inhibition after 24 hrs; assay type: functional; details: for MIC90: Staphylococcus aureus, ATCC 25923, 24 h; method in brief: as §3
[7] = test system: Escherichia coli; assay: Antibacterial activity against Escherichia coli ATCC 25922 assessed as growth inhibition after 24 hrs; assay type: functional; method in brief: as §3
[8] = test system: Pseudomonas aeruginosa; assay: Antibacterial activity against Pseudomonas aeruginosa ATCC 27853 assessed as growth inhibition after 24 hrs; assay type: functional; method in brief: as §3
[9] = Therapeutic index, ratio of MHC for human RBC to MIC for Vibrio cholerae non-O1 non-O139; details: human red blood cells (RBC), read-out: TI; method in brief: as §2
[10] = Therapeutic index, ratio of MHC for human RBC to MIC for Staphylococcus epidermidis ATCC 12228; details: human red blood cells (RBC), read-out: TI; method in brief: as §2
[11] = Hemolytic activity in human RBC at 1 to 91 ug/ml; assay type: ADME, cell-based; details: erythrocyte
Method in brief: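 Human red blood cells were exposed to peptide. Minimal hemolytic concentration was taken as the lowest peptide concentration producing 5% hemolysis.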

[12] = test system: Vibrio cholerae non-O1; assay: as §1; assay type: functional
[13] = Therapeutic index, ratio of MHC for human RBC to MIC for Escherichia coli ATCC 25922; details: human red blood cells (RBC), read-out: TI; method in brief: as §2
[14] = Therapeutic index, ratio of MHC for human RBC to MIC for Pseudomonas aeruginosa ATCC 27853; details: human red blood cells (RBC), read-out: TI; method in brief: as §2
[15] = test system: Staphylococcus epidermidis; assay: Bactericidal activity against Staphylococcus epidermidis ATCC 12228 assessed as reduction in CFU at 23 ug/mL after 48 hrs; assay type: functional; design: scale not given: the % may be the effect or the level left
Method in brief: (§4)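 After the 24 h, 37 °C broth-microdilution exposure (log-phase inoculum at OD600 0.001, peptide in 20 mM Tris–HCl pH 7.4), 5 μL from each well was plated on agar and incubated at 37 °C for 48 h. 100% bactericidal concentration was the concentration giving a 99.9% CFU reduction from the starting inoculum.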

[16] = test system: Escherichia coli; assay: Antibacterial activity against Escherichia coli ATCC 25922 assessed as appearance of blebs on cell surface at 10 X MIC after 1 min by SEM analysis; assay type: functional, organism-based
Method in brief: (§5)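 Bacterial suspension at OD600 0.1 was exposed to peptide at 10× MIC for 1 min and 60 min. The negative control was 20 mM Tris–HCl buffer. Cell morphology was then examined by scanning electron microscopy.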

[17] = test system: Salmonella typhi; assay: Bactericidal activity against Salmonella typhi DMST 22842 assessed as reduction in CFU at 23 ug/mL after 48 hrs; assay type: functional, Salmonella enterica subsp. enterica serovar Typhi; design: scale not given: the % may be the effect or the level left
Method in brief: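 Bacteria at OD600 0.001 in nutrient broth were exposed to peptide in 20 mM Tris–HCl (pH 7.4) at 37 °C for 24 h. A sample from each well was then plated on agar and incubated at 37 °C for 48 h. Bactericidal activity was taken as a 99.9% CFU reduction versus the starting inoculum.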

[18] = test system: Escherichia coli; assay: Bactericidal activity against Escherichia coli ATCC 25922 assessed as reduction in CFU at 11 ug/mL after 48 hrs; assay type: functional; design: scale not given: the % may be the effect or the level left; method in brief: as §4
[19] = test system: RAW264.7; assay: Cytotoxicity against mouse RAW264.7 cells assessed as cell viability at 1 to 91 ug/ml after 48 hrs by MTT assay; assay type: cell-based; details: raw264.7, 48 h
Method in brief: (§6)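 Monolayer cell viability was read by MTT. Results are given as mean ± SEM (n = 8). Significance was tested by one-way ANOVA with Scheffe's multiple range test (p < 0.05).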

[20] = test system: Escherichia coli; assay: Bactericidal activity against Escherichia coli ATCC 25922 assessed as reduction in CFU at 46 ug/mL after 48 hrs; assay type: functional; design: scale not given: the % may be the effect or the level left; method in brief: as §4
[21] = test system: Salmonella typhi; assay: Antibacterial activity against Salmonella typhi DMST 22842 assessed as appearance of rough and wavy cell morphology at 10 X MIC after 1 min by SEM analysis; assay type: functional, organism-based; details: Salmonella enterica subsp. enterica serovar Typhi
Method in brief: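 Bacterial suspension (OD600 0.1) was incubated with peptide at 10×MIC for 1 and 60 min, with 20 mM Tris–HCl buffer as negative control. Cell morphology was examined by scanning electron microscopy.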

[22] = test system: Staphylococcus epidermidis; assay: Antibacterial activity against Staphylococcus epidermidis ATCC 12228 assessed as appearance of rough and wavy cell morphology at 10 X MIC after 1 min by SEM analysis; assay type: functional, organism-based; method in brief: as §5
[23] = test system: Vero; assay: Cytotoxicity against african green monkey Vero cells assessed as cell viability at 1 to 91 ug/ml after 48 hrs by MTT assay; assay type: cell-based; details: chlorocebus sabaeus; method in brief: as §6
[24] = Escherichia coli, ATCC 25922, 24 h
[25] = Pseudomonas aeruginosa, ATCC 27853, 24 h

Substance	MIC90 [1]	growth inhibition (GI) [2]	MIC90 [2]	selectivity ratio [3]	selectivity ratio [4]	growth inhibition (GI) [5]	MIC90 [5]	growth inhibition (GI) [6]	MIC90 [6]	MIC90 [8]	selectivity ratio [9]	selectivity ratio [10]	Activity [11]	growth inhibition (GI) [7]	MIC90 [7, 24]	MIC90 [8, 25]	MIC90 [12]	selectivity ratio [13]	selectivity ratio [14]	Activity [15]	further results
H-RWWRWWRRWWW-NH2	> 91 µg/mL	<90%	> 91 µg/mL	< 0.02	< 0.02	<90%	> 91 µg/mL	<90%	> 91 µg/mL	inactive	< 0.02	< 0.02	Toxic	–	–	–	–	–	–	–	growth inhibition (GI) [1]: <90%; MIC90 [7]: inactive
H-NGVQPKY-OH	> 200 µg/mL	<90%	> 200 µg/mL	–	–	<90%	> 200 µg/mL	<90%	> 200 µg/mL	–	–	–	–	<90%	> 200 µg/mL	> 200 µg/mL	–	–	–	–	growth inhibition (GI) [1]: <90%; growth inhibition (GI) [8]: <90%
H-NGVQPKYRWWRWWRRWWW-OH	–	<90%	> 91 µg/mL	< 0.25	< 0.25	–	91 µg/mL	<90%	> 91 µg/mL	inactive	–	0.25	Toxic	<90%	> 91 µg/mL	–	inactive	< 0.25	–	–	–
H-NGVQPKYRWWRWWRRWWWW-NH2	–	<90%	> 91 µg/mL	< 0.06	< 0.06	–	91 µg/mL	<90%	> 91 µg/mL	–	–	0.06	Toxic	<90%	> 91 µg/mL	> 91 µg/mL	inactive	< 0.06	< 0.06	–	growth inhibition (GI) [8]: <90%
H-NGVQPKYKWWKWWKKWWW-NH2	–	–	23 µg/mL	1	< 0.5	–	23 µg/mL	<90%	> 91 µg/mL	inactive	–	1	Toxic	–	11 µg/mL	–	inactive	2	–	100%	Activity [16]: Active; Activity [17]: 100%; Activity [18]: 100%
H-RWWRWWRRWW-NH2	23 µg/mL	<90%	> 91 µg/mL	< 0.02	< 0.02	<90%	> 91 µg/mL	<90%	> 91 µg/mL	–	0.08	< 0.02	Toxic	<90%	> 91 µg/mL	46 µg/mL	–	< 0.02	0.04	–	–
H-NGVQPKYRWWRWWRRWW-NH2	46 µg/mL	–	23 µg/mL	2	0.5	–	23 µg/mL	–	91 µg/mL	inactive	1	2	Non-toxic	–	46 µg/mL	–	–	1	–	Active	Activity [19]: Non-toxic; Activity [20]: 100%; Activity [21]: Active; Activity [22]: Active; Activity [23]: Non-toxic
H-NGVQPKYRWWRWWRRWW-OH	–	<90%	> 91 µg/mL	< 0.25	< 0.25	–	23 µg/mL	<90%	> 91 µg/mL	inactive	–	1	Toxic	–	46 µg/mL	–	inactive	0.5	–	Active	Activity [19]: Toxic; Activity [20]: 100%; Activity [21]: Active; Activity [22]: Active; Activity [23]: Toxic
H-NGVQPWYKWWKWWKKWW-NH2	91 µg/mL	<90%	> 91 µg/mL	< 0.06	< 0.06	–	91 µg/mL	<90%	> 91 µg/mL	inactive	0.06	0.06	Toxic	<90%	> 91 µg/mL	–	–	< 0.06	–	–	–
H-NGVQPKYKWWKWWKKWW-NH2	11 µg/mL	–	23 µg/mL	2	1	–	23 µg/mL	–	46 µg/mL	–	4	2	Non-toxic	–	11 µg/mL	91 µg/mL	–	4	0.5	100%	Activity [19]: Non-toxic; Activity [16]: Active; Activity [18]: 100%; Activity [23]: Non-toxic
